≈ marks a conversion by molar mass, not a printed value. Calls of active or inactive are those of the source. No cut-off for these calls is given here.
What was measured:
Hormone-sensitive lipase [1] = molecular target: T1, Hormone-sensitive lipase (Rattus norvegicus, UniProt P15304); assay: Inhibition of HSL in rat adipocytes assessed as reduction in lipolysis by measuring glycerol concentration incubated for 30 mins by spectrophotometric analysis; assay type: cell-based
T1 sequence (P15304 whole entry): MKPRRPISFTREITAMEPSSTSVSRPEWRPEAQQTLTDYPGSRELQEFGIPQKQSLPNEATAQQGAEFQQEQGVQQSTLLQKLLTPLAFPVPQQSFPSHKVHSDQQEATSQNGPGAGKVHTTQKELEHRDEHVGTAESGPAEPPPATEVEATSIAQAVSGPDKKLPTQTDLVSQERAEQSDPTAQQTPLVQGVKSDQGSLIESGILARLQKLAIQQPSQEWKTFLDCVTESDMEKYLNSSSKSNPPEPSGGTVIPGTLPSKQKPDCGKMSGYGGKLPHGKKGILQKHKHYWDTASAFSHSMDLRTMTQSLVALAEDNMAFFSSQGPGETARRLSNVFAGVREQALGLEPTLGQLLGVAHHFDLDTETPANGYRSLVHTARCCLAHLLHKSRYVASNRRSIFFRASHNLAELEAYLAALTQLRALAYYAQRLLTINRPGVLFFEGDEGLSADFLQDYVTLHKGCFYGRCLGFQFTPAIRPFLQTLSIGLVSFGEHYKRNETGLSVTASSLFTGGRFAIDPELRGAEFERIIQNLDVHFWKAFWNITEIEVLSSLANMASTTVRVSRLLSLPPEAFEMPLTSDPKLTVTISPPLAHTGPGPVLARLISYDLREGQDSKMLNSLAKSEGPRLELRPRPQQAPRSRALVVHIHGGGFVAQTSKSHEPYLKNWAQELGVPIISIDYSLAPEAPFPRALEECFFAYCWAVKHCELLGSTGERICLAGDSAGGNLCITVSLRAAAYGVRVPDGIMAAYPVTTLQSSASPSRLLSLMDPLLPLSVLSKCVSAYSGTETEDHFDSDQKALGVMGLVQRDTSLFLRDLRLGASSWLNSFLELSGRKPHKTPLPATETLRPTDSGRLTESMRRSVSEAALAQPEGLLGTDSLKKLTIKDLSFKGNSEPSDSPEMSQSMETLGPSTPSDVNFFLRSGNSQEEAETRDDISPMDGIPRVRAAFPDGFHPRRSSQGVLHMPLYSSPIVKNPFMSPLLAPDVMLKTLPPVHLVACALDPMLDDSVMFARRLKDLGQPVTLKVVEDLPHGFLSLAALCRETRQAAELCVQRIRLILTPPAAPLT
Summary of the method: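 Rat subcutaneous white adipocytes, differentiated 7 days, washed in lipolysis buffer (pH 7.0, with glucose, HEPES, adenosine, 1% BSA). Compound dilutions in DMSO added, 30 min at 37°C, 5% CO2. Supernatant glycerol measured with a free glycerol kit at 540 nm. Triplicate; IC50 from nonlinear curve fitting.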

[2] = molecular target: Cholinesterase (Homo sapiens) (UniProt P06276); assay: Inhibition of BuChE (unknown origin) at 10 uM using S-butyrylthiocholin iodide as substrate preincubated for 10 mins followed by substrate addition measured after 15 mins by spectrophotometric analysis relative to control
Summary of the method: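 Enzyme (100 U/mL) preincubated with inhibitor 10 min at room temperature, then mixed with 0.1 M potassium phosphate-HCl pH 8.0, S-butyrylthiocholin iodide (final 1000 μM) and DTNB; incubated 15 min at 37°C with shaking. Absorbance at 405 nm read at 0 and 15 min. Tested at 1, 10 and 100 μM.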

[3] = molecular target: Acetylcholinesterase (Homo sapiens) (UniProt P22303); assay: Inhibition of AChE (unknown origin) at 10 uM using acetylthiocholine iodide as substrate preincubated for 10 mins followed by substrate addition measured after 15 mins by spectrophotometric analysis relative to control
Summary of the method: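 Enzyme (100 U/mL) preincubated with inhibitor 10 min at room temperature, then mixed with 0.1 M potassium phosphate-HCl pH 8.0, acetylthiocholin iodide (final 500 μM) and DTNB; incubated 15 min at 37°C with shaking. Absorbance at 405 nm read at 0 and 15 min. Tested at 1, 10 and 100 μM.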

[4] = Effective permeability of the compound in prisma HT buffer at 10 mM at pH 7.4 after 4 hrs by PAMPA; assay type: physicochemical; conditions: read-out: Peff
Summary of the method: (§1)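 PAMPA: filter coated with GIT-0 lipid. 10 mM DMSO stock diluted into Prisma HT buffer to give 5 µM donor solution (0.05% DMSO) at pH 5.0 or 7.4. Acceptor sink buffer used. Incubated 4 h at 25°C. Both compartments quantified by LC-MS/MS to derive the permeability coefficient.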

[5] = Aqueous solubility of the compound in Japanese pharmacopoeia first fluid at pH 1.2 after 4 hrs by HPLC/UV analysis; assay type: physicochemical
Summary of the method: (§2)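 Solubility: DMSO sample solution freeze-dried. Residue stirred at 1700 rpm for 4 h in JP first fluid (pH 1.2), JP second fluid (pH 6.8) or FaSSIF. Filtered, filtrate diluted in DMSO, quantified by HPLC-UV against a per-sample calibration curve.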

[6] = Effective permeability of the compound in prisma HT buffer at 10 mM at pH 5 after 4 hrs by PAMPA; assay type: physicochemical; conditions: read-out: Peff; summary of the method: as §1
[7] = AUC (0 to 7 hrs) in rat at 3 mg/kg, po by LC-MS/MS analysis; assay type: ADME, organism-based; set-up: time < 7 hr, dose 3 mg/kg, route oral; conditions: in vivo
[8] = Cmax in rat at 3 mg/kg, po by LC-MS/MS analysis; assay type: ADME, organism-based; set-up: dose 3 mg/kg, route oral; conditions: in vivo
[9] = Aqueous solubility of the compound in Japanese pharmacopoeia second fluid at pH 6.8 after 4 hrs by HPLC/UV analysis; assay type: physicochemical; summary of the method: as §2
[10] = Aqueous solubility of the compound in FaSSIF after 4 hrs by HPLC/UV analysis; assay type: physicochemical; summary of the method: as §2
[11] = 1-octanol/phosphate buffered saline distribution coefficient, log D of the compound at 200 uM at pH 7.4 after 30 mins by shake flask based HPLC/LC-MS analysis; assay type: physicochemical
Summary of the method: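 Shake-flask LogD: PBS and 1-octanol pre-saturated by shaking and standing overnight. Compound at 200 μM in either phase, equal volume of the other added, shaken 30 min at room temperature, centrifuged 2100 g 5 min. Both phases quantified by HPLC and LC-MS. LogD7.4 = log(octanol peak area/PBS peak area).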

Rattus norvegicus [12] = assay: Antilipolytic activity in Wistar rat assessed as reduction in plasma glycerol AUC (0 to 7 hrs) at 1 mg/kg, po by spectrophotometric analysis relative to control; assay type: functional; set-up: scale not given: the % may be the effect or the level left
Summary of the method: (§3)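 Male Wistar rats, 8 weeks, fasted overnight. Dosed orally in 0.5% (w/v) methylcellulose, with vehicle controls (n = 4) and treated groups (n = 3). Tail-vein EDTA blood taken pre-dose and at 0.5, 1, 3, 5, 7 h. Plasma glycerol read with a free glycerol kit. Reduction in glycerol AUC0–7h versus vehicle expressed relative to a reference inhibitor group; mean ± SEM.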

Rattus norvegicus [13] = assay: Antilipolytic activity in Wistar rat assessed as reduction in plasma glycerol AUC (0 to 7 hrs) at 10 mg/kg, po by spectrophotometric analysis; assay type: functional, organism-based; summary of the method: as §3
Hormone-sensitive lipase [14] = molecular target: T2, Hormone-sensitive lipase (Homo sapiens, UniProt Q05469); assay: Inhibition of recombinant human HSL expressed in baculovirus infected sf9 insect cells using PNPB as substrate after 5 mins by spectrophotometric analysis
T2 sequence (Q05469 whole entry): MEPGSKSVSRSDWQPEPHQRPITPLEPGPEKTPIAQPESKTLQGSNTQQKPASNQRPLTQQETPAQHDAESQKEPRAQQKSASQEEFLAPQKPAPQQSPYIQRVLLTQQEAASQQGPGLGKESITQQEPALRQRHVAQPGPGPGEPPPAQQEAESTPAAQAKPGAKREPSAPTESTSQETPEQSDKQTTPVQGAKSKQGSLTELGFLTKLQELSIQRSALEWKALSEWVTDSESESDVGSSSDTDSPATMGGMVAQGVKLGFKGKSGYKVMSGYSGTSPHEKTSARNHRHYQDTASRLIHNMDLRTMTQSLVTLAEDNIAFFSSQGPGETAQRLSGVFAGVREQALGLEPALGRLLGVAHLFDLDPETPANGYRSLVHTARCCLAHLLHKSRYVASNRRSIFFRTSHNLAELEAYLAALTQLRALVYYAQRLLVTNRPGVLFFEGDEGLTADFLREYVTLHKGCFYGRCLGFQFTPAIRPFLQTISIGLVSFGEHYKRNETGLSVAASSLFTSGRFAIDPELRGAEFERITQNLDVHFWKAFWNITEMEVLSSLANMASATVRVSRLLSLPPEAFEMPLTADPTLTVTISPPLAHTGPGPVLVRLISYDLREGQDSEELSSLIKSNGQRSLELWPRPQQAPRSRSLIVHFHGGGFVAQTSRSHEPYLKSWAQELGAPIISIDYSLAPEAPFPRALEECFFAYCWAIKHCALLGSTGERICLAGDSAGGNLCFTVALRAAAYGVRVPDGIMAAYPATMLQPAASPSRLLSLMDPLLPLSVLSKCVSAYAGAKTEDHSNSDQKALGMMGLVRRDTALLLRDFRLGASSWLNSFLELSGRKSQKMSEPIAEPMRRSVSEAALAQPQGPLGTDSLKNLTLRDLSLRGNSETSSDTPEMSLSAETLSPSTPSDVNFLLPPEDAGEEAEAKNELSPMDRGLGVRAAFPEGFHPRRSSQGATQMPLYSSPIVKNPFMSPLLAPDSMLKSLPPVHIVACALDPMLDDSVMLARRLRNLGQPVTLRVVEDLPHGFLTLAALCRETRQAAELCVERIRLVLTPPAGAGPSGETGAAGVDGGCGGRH

Sequence of Acetylcholinesterase (Homo sapiens) (P22303 whole entry): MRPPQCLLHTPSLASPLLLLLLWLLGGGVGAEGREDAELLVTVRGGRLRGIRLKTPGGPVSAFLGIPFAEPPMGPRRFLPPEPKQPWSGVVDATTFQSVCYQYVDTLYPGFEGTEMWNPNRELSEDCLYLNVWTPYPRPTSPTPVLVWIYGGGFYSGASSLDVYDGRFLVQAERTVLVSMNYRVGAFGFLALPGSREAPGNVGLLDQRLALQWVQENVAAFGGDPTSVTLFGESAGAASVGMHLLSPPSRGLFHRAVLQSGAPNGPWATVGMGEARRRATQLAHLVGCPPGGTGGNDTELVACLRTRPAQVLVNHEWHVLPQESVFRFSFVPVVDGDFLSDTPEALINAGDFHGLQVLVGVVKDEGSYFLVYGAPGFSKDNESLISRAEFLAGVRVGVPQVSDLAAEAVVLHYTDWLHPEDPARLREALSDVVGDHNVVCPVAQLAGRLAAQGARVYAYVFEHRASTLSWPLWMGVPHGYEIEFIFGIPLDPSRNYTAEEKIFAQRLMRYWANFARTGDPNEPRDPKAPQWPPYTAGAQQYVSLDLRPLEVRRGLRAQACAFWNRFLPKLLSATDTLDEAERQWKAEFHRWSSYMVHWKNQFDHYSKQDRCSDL
Sequence of Cholinesterase (Homo sapiens) (P06276 whole entry): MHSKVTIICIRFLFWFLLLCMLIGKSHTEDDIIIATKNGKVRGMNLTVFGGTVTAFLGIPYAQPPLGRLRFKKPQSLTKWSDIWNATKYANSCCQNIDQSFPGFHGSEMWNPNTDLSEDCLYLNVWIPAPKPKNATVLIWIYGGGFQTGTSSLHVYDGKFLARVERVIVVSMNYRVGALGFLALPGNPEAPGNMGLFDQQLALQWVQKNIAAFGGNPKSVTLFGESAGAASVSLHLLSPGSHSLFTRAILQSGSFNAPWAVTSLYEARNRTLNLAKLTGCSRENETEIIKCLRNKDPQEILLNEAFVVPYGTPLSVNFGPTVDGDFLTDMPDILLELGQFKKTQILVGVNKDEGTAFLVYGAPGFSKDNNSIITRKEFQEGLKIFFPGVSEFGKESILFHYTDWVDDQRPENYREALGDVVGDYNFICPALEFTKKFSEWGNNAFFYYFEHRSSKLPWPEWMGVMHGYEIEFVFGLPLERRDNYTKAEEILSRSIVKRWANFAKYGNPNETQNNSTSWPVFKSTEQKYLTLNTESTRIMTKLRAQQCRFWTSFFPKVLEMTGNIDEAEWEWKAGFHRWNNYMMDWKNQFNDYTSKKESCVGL

Structure (SMILES)	IC50 (Hormone-sensitive lipase [1]) [nM]	inhibition [2] [%]	inhibition [3] [%]	also measured
O=C(Cc1ccccc1B(O)O)N1CCC(Oc2ccc(C(F)(F)F)nc2)CC1	180	62	6	
O=C(Cc1ccccc1B(O)O)N1CCC(Oc2ccc(C(F)(F)F)cn2)CC1	80	46	7	
O=C(Nc1ccccc1B(O)O)c1ccc(Oc2ccc(C(F)(F)F)cn2)cn1	1100			
O=C(Cc1ccccc1B(O)O)N1CCC(COc2ccc(C(F)(F)F)cn2)CC1	260			
O=C(Cc1ccc(F)cc1B(O)O)N1CCC(Oc2ccc(C(F)(F)F)cn2)CC1		2	7	Papp at 4 h, 10000 µM [4]: > 50 ×10⁻⁶ cm/s; solubility at 4 h [5]: 190 µg/mL (≈ 446 µM); Papp at 4 h, 10000 µM [6]: > 50 ×10⁻⁶ cm/s; AUC(0-t) at 7 h [7]: 3180 ng·h/mL; Cmax [8]: 650 ng/mL; solubility at 4 h [9]: 84 µg/mL (≈ 197 µM); solubility at 4 h [10]: 99 µg/mL (≈ 232 µM); logD at 0.5 h, 200 µM [11]: 3.7; Activity (Rattus norvegicus [12]): 22%
O=C(CCc1ccccc1B(O)O)N1CCC(Oc2ccc(C(F)(F)F)cn2)CC1	1400			
O=C(Oc1ccc(Oc2ccc(C(F)(F)F)cn2)cc1)N1CCC(O)CC1				Activity (Rattus norvegicus [13]): Active
OB(O)c1ccccc1CN1CCC(Oc2ccc(C(F)(F)F)cn2)CC1	1400			
COc1ccc(CC(=O)N2CCC(Oc3ccc(C(F)(F)F)cn3)CC2)c(B(O)O)c1	45	-4	9	
O=C(Cc1ccccc1B(O)O)N1CCC(Oc2ccc(C(F)(F)F)cc2)CC1	130	72	9	
O=C(Nc1ccc(Cl)cc1B(O)O)c1ccc(Oc2ccc(C(F)(F)F)cc2)nc1	110			solubility at 4 h [5]: 1.8 µg/mL (≈ 4.12 µM); solubility at 4 h [9]: 1.5 µg/mL (≈ 3.44 µM); solubility at 4 h [10]: 12 µg/mL (≈ 27.5 µM); logD at 0.5 h, 200 µM [11]: 4.3
CN(C)C(=O)c1ccc(OC2CCN(C(=O)Cc3ccccc3B(O)O)CC2)nc1				IC50 (Hormone-sensitive lipase [14]): > 5 µM
O=C(C(O)c1ccccc1B(O)O)N1CCC(Oc2ccc(C(F)(F)F)cn2)CC1 (configuration not stated)	280	4	-4	
O=C(Nc1ccccc1B(O)O)c1ccc(Oc2ccc(C(F)(F)F)cn2)cc1	470			logD at 0.5 h, 200 µM [11]: 3.2
O=C(Cc1ccc(Cl)cc1B(O)O)N1CCC(Oc2ccc(C(F)(F)F)cn2)CC1	24	5	8	
